# Data published in ChEMBL document CHEMBL3045452, “Behavioral responses of the diamondback moth, Plutella xylostella, to green leaf volatiles of Brassica oleracea subsp. capitata” (2000).
# Activity calls are given as the source filed them. The calls are words filed in the database; no cut-off is given here.
# How the values were obtained:
# Plutella xylostella [1] = experiment: Induction of response in mated male Plutella xylostella (diamondback moth) assessed as flying moth level at 10 uL measured after 10 min by wind tunnel bioassays (Rvb hexane = 0%); assay type: functional
# Method in brief: (§1)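 Wind tunnel 240 × 30 × 30 cm. Moths acclimatized in the room ≥3 h beforehand. Filter-paper dispenser (4 × 2 cm) hung 15 cm high, loaded with 10 µL of GLV, synthetic pheromone (Z11-16:Ald/Z11-16:Ac/Z11-16:OH 1:1:0.01), a 1:1 mix, or hexane. Two moths released per replicate and watched 10 min; 20 replicates (40 insects) per treatment. Hexane control run twice daily; one treatment per day, tunnel washed between treatments.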
# Plutella xylostella [2] = experiment: Induction of response in mated male Plutella xylostella (diamondback moth) assessed as flying moth level at 10 uL in presence of synthetic pheromone measured after 10 min by wind tunnel bioassays (Rvb hexane = 0%); assay type: functional; method in brief: as §1
# Plutella xylostella [3] = experiment: Induction of response in unmated female Plutella xylostella (diamondback moth) assessed as flying moth level at 10 uL in presence of synthetic pheromone measured after 10 min by wind tunnel bioassays (Rvb hexane = 5%); assay type: functional; method in brief: as §1
# Plutella xylostella [4] = experiment: Induction of response in mated male Plutella xylostella (diamondback moth) assessed as landing moth level at 10 uL in presence of synthetic pheromone measured after 10 min by wind tunnel bioassays (Rvb hexane = 0%); assay type: functional; method in brief: as §1
# Plutella xylostella [5] = experiment: Induction of response in unmated female Plutella xylostella (diamondback moth) assessed as landing moth level at 10 uL in presence of synthetic pheromone measured after 10 min by wind tunnel bioassays (Rvb hexane = 0%); assay type: functional; method in brief: as §1
# Plutella xylostella [6] = experiment: Induction of response in unmated male Plutella xylostella (diamondback moth) assessed as flying moth level at 10 uL measured after 10 min by wind tunnel bioassays (Rvb hexane = 5%); assay type: functional; method in brief: as §1
# Plutella xylostella [7] = experiment: Induction of response in unmated male Plutella xylostella (diamondback moth) assessed as landing moth level at 10 uL measured after 10 min by wind tunnel bioassays (Rvb hexane = 0%); assay type: functional; method in brief: as §1
# Plutella xylostella [8] = experiment: Induction of response in unmated male Plutella xylostella (diamondback moth) assessed as flying moth level at 10 uL in presence of synthetic pheromone measured after 10 min by wind tunnel bioassays (Rvb hexane = 5%); assay type: functional; method in brief: as §1
# Plutella xylostella [9] = experiment: Induction of response in mated female Plutella xylostella (diamondback moth) assessed as flying moth level at 10 uL measured after 10 min by wind tunnel bioassays (Rvb hexane = 5%); assay type: functional; method in brief: as §1
# Plutella xylostella [10] = experiment: Induction of response in unmated female Plutella xylostella (diamondback moth) assessed as flying moth level at 10 uL measured after 10 min by wind tunnel bioassays (Rvb hexane = 5%); assay type: functional; method in brief: as §1
# Plutella xylostella [11] = experiment: Induction of response in unmated female Plutella xylostella (diamondback moth) assessed as landing moth level at 10 uL measured after 10 min by wind tunnel bioassays (Rvb hexane = 0%); assay type: functional; method in brief: as §1
# Plutella xylostella [12] = experiment: Induction of response in mated female Plutella xylostella (diamondback moth) assessed as landing moth level at 10 uL in presence of synthetic pheromone measured after 10 min by wind tunnel bioassays (Rvb hexane = 0%); assay type: functional; method in brief: as §1
# Plutella xylostella [13] = experiment: Induction of response in unmated male Plutella xylostella (diamondback moth) assessed as landing moth level at 10 uL in presence of synthetic pheromone measured after 10 min by wind tunnel bioassays (Rvb hexane = 0%); assay type: functional; method in brief: as §1
# Plutella xylostella [14] = experiment: Induction of response in mated female Plutella xylostella (diamondback moth) assessed as landing moth level at 10 uL measured after 10 min by wind tunnel bioassays (Rvb hexane = 0%); assay type: functional; method in brief: as §1
# Plutella xylostella [15] = experiment: Induction of response in mated male Plutella xylostella (diamondback moth) assessed as landing moth level at 10 uL measured after 10 min by wind tunnel bioassays (Rvb hexane = 0%); assay type: functional; method in brief: as §1
# Plutella xylostella [16] = experiment: Induction of response in mated female Plutella xylostella (diamondback moth) assessed as flying moth level at 10 uL in presence of synthetic pheromone measured after 10 min by wind tunnel bioassays (Rvb hexane = 5%); assay type: functional; method in brief: as §1
# Plutella xylostella [17] = experiment: Attractant activity in male Plutella xylostella (diamondback moth) in cabbage field assessed as moth capture level using sticky traps baited with compound by field trapping method; assay type: functional, organism-based
# Plutella xylostella [18] = experiment: Potentiation of synthetic pheromone attractant activity in male Plutella xylostella (diamondback moth) in cabbage field assessed as moth capture level using sticky traps baited with compound and synthetic pheromone at 1:1 ratio by field trapping method relative to synthetic pheromone alone; assay type: functional
# Plutella xylostella [19] = experiment: (§2) Potentiation of synthetic pheromone attractant activity in female Plutella xylostella (diamondback moth) in cabbage field assessed as female moth attraction level using sticky traps baited with compound and synthetic pheromone at 1:1 ratio by field trapping method relative to compound alone; assay type: functional
# Plutella xylostella [20] = experiment: as §2, with “to synthetic pheromone” for “to compound”; assay type: functional
SMILES,Activity (Plutella xylostella [1]),Activity (Plutella xylostella [2]),Activity (Plutella xylostella [3]),Activity (Plutella xylostella [4]),Activity (Plutella xylostella [5]),Activity (Plutella xylostella [6]),Activity (Plutella xylostella [7]),Activity (Plutella xylostella [8]),Activity (Plutella xylostella [9]),Activity (Plutella xylostella [10]),Activity (Plutella xylostella [11]),Activity (Plutella xylostella [12]),Activity (Plutella xylostella [13]),Activity (Plutella xylostella [14]),Activity (Plutella xylostella [15]),Activity (Plutella xylostella [16]),Activity (Plutella xylostella [17]),Activity (Plutella xylostella [18]),fold change (FC) (Plutella xylostella [19]),fold change (FC) (Plutella xylostella [20])
CCC/C=C/C=O,20%,25%,25%,25%,20%,30%,20%,90%,55%,20%,15%,50%,85%,50%,15%,50%,–,–,–,–
C=CC(O)CCC (stereo unspecified),0%,5%,0%,10%,5%,20%,10%,65%,10%,0%,5%,20%,60%,20%,5%,35%,–,–,–,–
CCCCCCO [1-HEXANOL],0%,5%,5%,10%,5%,15%,5%,75%,15%,5%,5%,25%,70%,20%,5%,25%,–,–,–,–
CC/C=C\CCOC(C)=O [(Z)-hex-3-en-1-yl acetate],30%,35%,25%,35%,30%,40%,25%,100%,60%,20%,25%,60%,95%,55%,20%,65%,inactive,20%,3,6
CC/C=C\CCO [CIS-3-HEXENOL],0%,15%,10%,20%,20%,25%,15%,85%,40%,10%,15%,45%,80%,40%,10%,40%,–,–,–,–
CCCCCC=O [HEXANAL],5%,5%,10%,10%,10%,10%,10%,80%,30%,5%,5%,25%,75%,25%,10%,35%,–,–,–,–
CCCCCCOC(C)=O [HEXYL ACETATE],0%,0%,5%,5%,0%,10%,5%,60%,5%,5%,0%,15%,55%,10%,5%,20%,–,–,–,–
